Measured values collected from several papers.
Lines come from different studies, so protocols differ.
Method: competition with immobilised ligand
RPS6KA6 N-terminal kinase domain: Ribosomal protein S6 kinase alpha-6, N-terminal kinase domain (RPS6KA6, Homo sapiens, UniProt Q9UK32)
RPS6KA6 C-terminal kinase domain: Ribosomal protein S6 kinase alpha-6, C-terminal kinase domain (RPS6KA6, Homo sapiens, UniProt Q9UK32)

| SMILES | target | assay | setting | remaining binding [%] |
| --- | --- | --- | --- | --- |
| CN(C)c1nccc(-c2cnn3ncccc23)n1 | RPS6KA6 N-terminal kinase domain | binding | 1 µM | 92 |
| O=C(c1ccc(Nc2nccc(-c3cc4ccccc4s3)n2)cc1)N1CCC(N2CCCC2)CC1 | RPS6KA6 C-terminal kinase domain | binding | 1 µM | 63 |
| N[C@H]1CCN(c2nccc(-c3cnn4ncccc34)n2)C1 | RPS6KA6 C-terminal kinase domain | binding | 1 µM | 86 |
| CNC(=O)[C@@H]1CC[C@@H](n2c(-c3ccc4cnccc4c3)nc3ccc(C(=O)NCc4cccc(C(N)=O)c4)cc32)C1 | RPS6KA6 C-terminal kinase domain | binding | 1 µM | 97 |
| Cc1cnc(Nc2ccc(C(=O)N3CCC(N4CCCC4)CC3)cc2)nc1-c1cc2ccccc2s1 | RPS6KA6 C-terminal kinase domain | binding | 1 µM | 72 |
| Nc1ncc2c(n1)-c1c([nH]c3ccc(C#CC4CC4)cc13)CCCC2 | RPS6KA6 N-terminal kinase domain | binding | 1 µM | 78 |
| NS(=O)(=O)c1cc(NC(=O)C2(c3ccccc3Cl)CC2)ccc1Oc1cccc(Cl)c1 | RPS6KA6 C-terminal kinase domain | cell-free assay | 1 µM | 96 |
| CN(c1nccc(-c2cnn3ncccc23)n1)C1CC1 | RPS6KA6 N-terminal kinase domain | binding | 1 µM | 83 |
| O=C(O)c1cc(-c2ccc(C3CCNCC3)cc2)c2ccc(-c3ccc(C(F)(F)F)cc3)cc2c1 | RPS6KA6 N-terminal kinase domain | cell-free assay | 1 µM | 100 |
| O=C(NCCCN1CCOCC1)c1ccc(Nc2nccc(-c3cc4ccccc4s3)n2)cc1 | RPS6KA6 N-terminal kinase domain | binding | 1 µM | 67 |
| O=C(NS(=O)(=O)c1ccc(NCC2CCOCC2)c([N+](=O)[O-])c1)c1ccc(N2CCN(Cc3ccc(C(F)(F)F)cc3-c3ccc(Cl)cc3)CC2)cc1Oc1cnc2[nH]ccc2c1 | RPS6KA6 C-terminal kinase domain | cell-free assay | 1 µM | 100 |
| FC(F)(F)Oc1cccc(-c2cnc3ccc(-c4ccncc4)nn23)c1 | RPS6KA6 C-terminal kinase domain | binding | 5 µM | 34 |
| COc1cc(C(=O)N2CCC(N3CCN(C)CC3)CC2)ccc1Nc1ncc2c(n1)N(C)c1ccccc1C(=O)N2C | RPS6KA6 C-terminal kinase domain | binding | 10 µM | 2.2 |
| c1cncc(-c2cccc(Nc3nccc(NC4CCCCC4)n3)c2)c1 | RPS6KA6 C-terminal kinase domain | binding | 10 µM | 87 |
| O=C(c1ccc(Nc2ncc(Cl)c(-c3cc4ccccc4s3)n2)cc1)N1CCC(N2CCCC2)CC1 | RPS6KA6 N-terminal kinase domain | binding | 1 µM | 46 |
| F[C@@H]1CCN(c2nccc(-c3cnn4ncccc34)n2)C1 | RPS6KA6 C-terminal kinase domain | binding | 1 µM | 92 |
| O=C(NCC1CCOCC1)c1n[nH]cc1NC(=O)c1c(F)cccc1F | RPS6KA6 C-terminal kinase domain | binding | 1 µM | 99 |

| SMILES | target | assay | setting | remaining binding [%] |
| --- | --- | --- | --- | --- |
| COc1cnc(Nc2cccc(S(N)(=O)=O)c2)nc1N1CCN(c2ccccc2)C(=O)C1 | RPS6KA6 C-terminal kinase domain | binding | 1 µM | 92 |
| COc1ncc2cc3ccccc3nc2c1C#N | RPS6KA6 N-terminal kinase domain | cell-free assay | 5 µM | 100 |
| CN(C)c1ncc(F)c(-c2cnn3ncccc23)n1 | RPS6KA6 C-terminal kinase domain | binding | 1 µM | 98 |
| O=C1NC(c2ccccn2)Sc2ccccc21 (stereo not drawn) | RPS6KA6 N-terminal kinase domain | cell-free assay | 1 µM | 96 |
| CN(C)c1nccc(-c2cnc3ncccn23)n1 | RPS6KA6 N-terminal kinase domain | binding | 1 µM | 69 |
| C[C@@H]1CN(c2cc(-c3nn(C)c4ccc(OC5(C)CC5)cc34)ncn2)C[C@H](C)O1 | RPS6KA6 C-terminal kinase domain | cell-free assay | 1 µM | 79 |
| O=C(c1ccc(Nc2ncc(Cl)c(-c3ccc(Cl)s3)n2)cc1)N1CCC(N2CCCC2)CC1 | RPS6KA6 N-terminal kinase domain | binding | 1 µM | 41 |
| COc1cc(-c2cn(C3CCc4ccccc4N(CC(F)(F)F)C3=O)nn2)ccc1-n1ccc(C)n1 (stereo not drawn) | RPS6KA6 N-terminal kinase domain | cell-free assay | 1 µM | 81 |
| Cc1cnn2ncc(-c3ccnc(N(C)C)n3)c2c1 | RPS6KA6 N-terminal kinase domain | binding | 1 µM | 82 |
| CCN1CCN(Cc2ccc(C(=O)Nc3ccc(C)c(Oc4ccc5c(c4)CC(=O)N5)c3)cc2C(F)(F)F)CC1 | RPS6KA6 C-terminal kinase domain | binding | 1 µM | 89 |
| O=C(Nc1c[nH]nc1C(=O)NC1CCNCC1)c1cc(F)cc(F)c1 | RPS6KA6 N-terminal kinase domain | binding | 1 µM | 94 |
| CCS(=O)(=O)c1cc2cc(C[C@@](O)(CC(C)(C)c3ccc(F)cc3C(N)=O)C(F)(F)F)[nH]c2cn1 | RPS6KA6 N-terminal kinase domain | cell-free assay | 1 µM | 100 |
| CC1CCCN1c1nccc(-c2cnn3ncccc23)n1 (stereo not drawn) | RPS6KA6 C-terminal kinase domain | binding | 1 µM | 100 |
| O=C(NCCCN1CCOCC1)c1ccc(Nc2ncc(Cl)c(-c3ccc(Cl)s3)n2)cc1 | RPS6KA6 C-terminal kinase domain | binding | 1 µM | 85 |
| COc1cnc(Nc2cccc(S(N)(=O)=O)c2)nc1N1CCN(c2ccccc2)CC1 | RPS6KA6 N-terminal kinase domain | binding | 1 µM | 73 |
| Cc1c(C(=O)O)cc(-c2ccc(C3CCNCC3)cc2)c2ccc(-c3ccc(C(F)(F)F)cc3)cc12 | RPS6KA6 C-terminal kinase domain | binding | 1 µM | 100 |
